The text below walks through data of ChEMBL document CHEMBL1141808, “Polymethoxylated flavones derived from citrus suppress tumor necrosis factor-alpha expression by human monocytes” (J Nat Prod, 1999).

The target in test [1] is T1, Phosphodiesterase 4 (Homo sapiens) (UniProt P27815+Q08499+Q07343+Q08493). Description: Inhibition of PDE4 in human monocytes assessed as elevation of cytosolic cAMP level at 100 uM treated for 30 mins assessed per 10^7 cells by EIA. The format is cell-based. The gist of the method:
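Elutriated human monocytes at 5 × 10^6/mL in complete medium (30% FCS) were precultured 2 h at 37 °C and 5% CO2. They were then exposed for 30 min to 100 µM flavone or 200 µM IBMX. Cells were lysed in cold 10 mM HEPES pH 7.6 with 1% NP40. cAMP was isolated on SAX columns, eluted with methanol/0.01 M HCl, dried, and quantified by EIA as pmol/10^7 cells.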
In general terms: Changes in cAMP serve as a functional read-out for many G protein-coupled receptors.

Test [2] concerns Monocyte. Description: Inhibition of MIP1alpha expression in LPS-stimulated human monocytes at 100 uM treated 30 mins before LPS challenge measured after 14 hrs by ELISA. The format is functional. The gist of the method: (§1)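 Monocyte cultures were held 14 h in medium alone, with 20 ng/mL LPS alone, or with LPS plus 100 µM compound. IBMX served as reference. TNFα, IL-6, IL-8, IL-10 and MIP-1α were measured in supernatants by ELISA, and IL-1β in cell lysates made with 1% NP40 in PBS. Significance versus LPS alone was set at p < 0.05.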
Background: ELISA stands for enzyme-linked immunosorbent assay.

For test [3], the system named is Monocyte. The test can be described thus: Inhibition of MIP1alpha expression in LPS-stimulated human monocytes treated 30 mins before LPS challenge measured after 14 hrs by ELISA. The format is functional, cell-based. The method in brief:
(§2)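 Human PBMC at 4 × 10^6/mL in DMEM with 30% FCS, glutamine and pen/strep were allowed to adhere for 2 h at 37 °C and 5% CO2. Nonadherent lymphocytes were washed off. Adherent monocytes were preincubated 30 min with graded compound concentrations, then stimulated with LPS. After 14 h, supernatants were assayed by ELISA. Values are percent of compound-free cultures, as means ± SE from three donors.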

Test [4] deals with Monocyte. The test can be described thus: Inhibition of TNFalpha expression in LPS-stimulated human monocytes treated 30 mins before LPS challenge measured after 14 hrs by ELISA. The format is functional, cell-based. The method in brief: as §2
Test [5] deals with Monocyte. The test can be described thus: Increase in IL6 expression in LPS-stimulated human monocytes at 100 uM treated 30 mins before LPS challenge measured after 14 hrs by ELISA. The format is functional. The gist of the method: as §1
For test [6], the system named is Monocyte. The test can be described thus: Inhibition of IL6 expression in LPS-stimulated human monocytes at 100 uM treated 30 mins before LPS challenge measured after 14 hrs by ELISA. The format is functional. The method in brief:
as §1

The subject of test [7] is Monocyte. The test can be described thus: Inhibition of IL10 expression in LPS-stimulated human monocytes treated 30 mins before LPS challenge measured after 14 hrs by ELISA. The format is functional, cell-based. The gist of the method: as §2
Test [8] concerns Monocyte. The test can be described thus: Inhibition of IL1-beta mRNA expression in LPS-stimulated human monocytes treated 30 mins before LPS challenge measured after 90 mins by RT-PCR. It is filed as functional, cell-based. The gist of the method:
(§3)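 Elutriated monocytes at 5 × 10^6/mL in complete medium were preincubated 30 min at 37 °C with graded compound concentrations. They were then stimulated with 20 ng/mL LPS for 90 min. Total RNA was isolated with RNAzol. TNFα and IL-1β mRNA were measured by RT-PCR with [α-32P]dCTP, relative to GAPDH.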

Test [9] relates to Monocyte. Description: Inhibition of IL10 expression in LPS-stimulated human monocytes at 100 uM treated 30 mins before LPS challenge measured after 14 hrs by ELISA. The format is functional. The method in brief:
as §1

In test [10] the target is T1, Phosphodiesterase 4 (Homo sapiens). The test can be described thus: Inhibition of PDE4 in human U937 cells assessed as inhibition of cAMP hydrolysis at 2 uM by SPA. The format is cell-based. Particulars: U-937. The gist of the method: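 PDE, mostly type IV by isoform-inhibitor sensitivity, was semipurified from U937 cells. cAMP hydrolysis was measured by scintillation proximity assay across graded compound concentrations. Rates were expressed as percent of flavonoid-free control, and the concentration giving 50% inhibition was reported.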

The test system of test [11] is Monocyte. Description: Inhibition of TNFalpha expression in LPS-stimulated human monocytes at 100 uM treated 30 mins before LPS challenge measured after 14 hrs by ELISA. The format is functional. The gist of the method:
as §1

Test [12] has as its system Monocyte. The test can be described thus: Inhibition of IL8 expression in LPS-stimulated human monocytes at 100 uM treated 30 mins before LPS challenge measured after 14 hrs by ELISA. It is filed as functional. The gist of the method: as §1
In test [13] the test system is Monocyte. The test can be described thus: Inhibition of TNFalpha mRNA expression in LPS-stimulated human monocytes treated 30 mins before LPS challenge measured after 90 mins by RT-PCR. The format is functional, cell-based. The gist of the method: as §3
In test [14] the test system is Monocyte. The test can be described thus: Inhibition of IL1-beta expression in LPS-stimulated human monocytes at 100 uM treated 30 mins before LPS challenge measured after 14 hrs by ELISA. The format is functional. The gist of the method:
as §1

The structures appear in SMILES notation. The source made the active and inactive calls. The rule behind the calls is not given here.

Take `COc1ccc(-c2oc3c(OC)c(OC)c(OC)c(OC)c3c(=O)c2OC)cc1OC` [3,5,6,7,8,3',4'-HEPTAMETHOXYFLAVONE]: the Activity in [1] was 5.7 pmol; with Monocyte [2], 49.2 ng/mL; in the test on Monocyte [5] it was 30%; in the test on Monocyte [6] (record 2) it was 90 ng/mL; with Monocyte [9], 0.269 ng/mL; with Monocyte [11] it was 9.7 ng/mL. Moreover, the Activity in the test on Monocyte [12] (record 2) came to 307 ng/mL; in the test on Monocyte [14] (record 2), 62.9 ng/mL. Also, the IC50 (as a rule, the concentration that gives 50% inhibition) was found to be 7.3 µM with Monocyte [3], 5 µM in the test with Monocyte [4] and 12.3 µM in the test on Monocyte [7]. Further, the outcome in the test on Monocyte [6], in the test on Monocyte [8], with Monocyte [12] and with Monocyte [14] was inactive. Moreover, the inhibition (usually how much of the control response was suppressed) in test [10] came to 50%. Moreover, the outcome in the test on Monocyte [13] was Active.
